In one test the target is Protease (Human immunodeficiency virus 1, UniProt Q9YQ12). Kind of test: Inhibition of Wild type HIV1 Protease by FRET based assay.
The test system of test [1] is Human immunodeficiency virus 1. Kind of test: Antiviral activity against HIV1 infected MT4 cells by MTT method. Type of test: functional, organism-based. The settings on record: Human immunodeficiency virus 1, MT4. An outline of the steps:
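HIV-1 4–3 (100 CCID50) infected MT-4 cells, washed in PBS, seeded at 4 × 10⁴ cells/well in RPMI with 10% FBS. Compound dilutions added in triplicate at 0.5% DMSO final, 5 days at 37 °C, 5% CO₂, mock-infected controls in parallel. MTT added for 4 h, formazan solubilized, absorbance read at 540/690 nm.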
On the technique in general: Formazan colour is commonly taken as a measure of viable cells.

Test [2] in a line: Inhibition of HIV1 Protease M2 variant by FRET based assay. More on the design: species or system Human immunodeficiency virus 1.
A short description of test [3]: Inhibition of HIV1 Protease M3 variant by FRET based assay. More on the design: species or system Human immunodeficiency virus 1.
A short description of test [4]: Inhibition of HIV1 Protease M1 variant by FRET based assay. Further details: species or system Human immunodeficiency virus 1.

SMILES strings stand for the structures.

As a reminder, the Ki is a measure of affinity in units of concentration, obtained from inhibition or displacement. In general, EC50 refers to the concentration giving half of the maximal effect. A low value points to higher potency in that assay.

Protease, sequence (Q9YQ12 whole entry): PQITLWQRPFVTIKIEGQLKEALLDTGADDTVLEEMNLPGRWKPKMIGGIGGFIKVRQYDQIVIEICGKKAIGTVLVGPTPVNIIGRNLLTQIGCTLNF

In turn, `COC(=O)N[C@H](C(=O)N[C@@H](Cc1ccccc1)[C@@H](O)CN(CC(C)C)NC(=O)[C@@H]1CN(c2ccccc2)C(=O)O1)C(C)(C)C` returned a Ki at Protease of 10.6 nM.

Turning to `O=C(Cc1ccc2c(c1)OCO2)N[C@@H](Cc1ccccc1)[C@@H](O)C[C@H](Cc1ccccc1)NC(=O)[C@@H]1CN(c2ccccc2)C(=O)O1`, the Ki at Protease came to 657 nM.

With `Cc1cccc(C)c1OCC(=O)N[C@@H](Cc1ccccc1)[C@@H](O)C[C@H](Cc1ccccc1)NC(=O)[C@H](C(C)C)N1CCCNC1=O` [LOPINAVIR], in test [1], the EC50 stood at 10 nM. In addition, the Ki in test [2] was determined as 0.04 nM; in test [3], 0.9 nM; in test [4] it was 6.1 nM.

At Protease, `Cc1cccc(C)c1OCC(=O)N[C@@H](Cc1ccccc1)C[C@H](O)[C@H](Cc1ccccc1)NC(=O)[C@@H]1CN(c2ccccc2)C(=O)O1` registered a Ki of 8.05 nM.

For `CC(=O)c1cccc(N2C[C@@H](C(=O)N[C@@H](Cc3ccccc3)[C@@H](O)C[C@H](Cc3ccccc3)NC(=O)COc3c(C)cccc3C)OC2=O)c1`, at Protease, the inhibition constant Ki worked out at 35.1 nM.

Regarding `COC(=O)N[C@H](C(=O)NN(CC(C)C)C[C@H](O)[C@H](Cc1ccccc1)NC(=O)[C@@H]1CN(c2ccccc2)C(=O)O1)C(C)(C)C`, the inhibitory constant (Ki) at Protease stood at 7 nM; in test [2] it was 39.2 nM; in test [3], 549 nM; in test [4], 231 nM.

Take `O=C(N[C@@H](Cc1ccccc1)[C@@H](O)C[C@H](Cc1ccccc1)NC(=O)[C@@H]1CN(c2cccc(C(F)(F)F)c2)C(=O)O1)OCc1cccnc1`: on Protease, the affinity corresponds to a Ki of 41.1 nM.

Regarding `CC(C)(C)NC(=O)[C@@H]1C[C@@H]2CCCC[C@@H]2CN1C[C@@H](O)[C@H](Cc1ccccc1)NC(=O)[C@H](CC(N)=O)NC(=O)c1ccc2ccccc2n1`, in test [1], the half-maximal effective concentration (EC50) amounted to 10 nM. Further, the figures for the Ki in test [2], in test [3] and in test [4] were 1.03 nM, 78.4 nM and 89.5 nM, respectively.

Regarding `CC(=O)N[C@H](C(=O)N[C@@H](Cc1ccccc1)C[C@H](O)[C@H](Cc1ccccc1)NC(=O)[C@@H]1CN(c2ccccc2)C(=O)O1)C(C)C`, the EC50 in test [1] stood at 790 nM. Besides, the figures for the Ki in test [2], in test [3] and in test [4] were 3.1 nM, 112 nM and 51.2 nM, respectively.

In turn, `CC(=O)N[C@H](C(=O)N[C@@H](Cc1ccccc1)C[C@H](O)[C@H](Cc1ccccc1)NC(=O)[C@@H]1CN(c2cccc(C(F)(F)F)c2)C(=O)O1)C(C)C` gave an inhibition constant Ki at Protease of 2.62 nM.

As to `Cc1cccc(C)c1OCC(=O)N[C@@H](Cc1ccccc1)[C@@H](O)C[C@H](Cc1ccccc1)NC(=O)[C@@H]1CN(c2ccccc2)C(=O)O1`, the inhibition constant (Ki) at Protease was 7.28 nM; in test [2] it was 18.3 nM; in test [3], 447 nM; in test [4], 364 nM.

Take `CC(=O)N[C@H](C(=O)N[C@@H](Cc1ccccc1)C[C@H](O)[C@H](Cc1ccccc1)NC(=O)[C@@H]1CN(c2cccc(C(C)=O)c2)C(=O)O1)C(C)C`: the EC50 in test [1] was found to be 620 nM. Further, the Ki is 1.67 nM in test [2], 122 nM in test [3] and 82.3 nM in test [4].

In test [1], `COC(=O)N[C@H](C(=O)N[C@@H](Cc1ccccc1)C[C@H](O)[C@H](Cc1ccccc1)NC(=O)[C@@H]1CN(c2ccccc2)C(=O)O1)C(C)(C)C` yielded a 50% effective concentration (EC50) of 1030 nM. For the same compound, the inhibition constant (Ki) at Protease came to 3.51 nM; in test [2], 14 nM; in test [3], 392 nM; in test [4], 131 nM.

On Protease, `Cc1cccc(C)c1OCC(=O)N[C@@H](Cc1ccccc1)[C@@H](O)C[C@H](Cc1ccccc1)NC(=O)[C@@H]1CN(c2cccc(C(F)(F)F)c2)C(=O)O1` displayed an inhibition constant (Ki) of 21.6 nM.

Regarding `CC(=O)N[C@H](C(=O)N[C@@H](Cc1ccccc1)C[C@H](O)[C@H](Cc1ccccc1)NC(=O)[C@@H]1CN(c2ccc(F)c(F)c2)C(=O)O1)C(C)C`, the EC50 in test [1] came to 360 nM. Also, the Ki at Protease is 2.13 nM; in test [2], 3.9 nM; in test [3], 282 nM; in test [4], 168 nM.

Compound `CC(C)CN(C[C@@H](O)[C@H](Cc1ccccc1)NC(=O)O[C@H]1CCOC1)S(=O)(=O)c1ccc(N)cc1` came in with an EC50 in test [1] of 40 nM. Further, the results for the inhibitory constant (Ki) in test [2], in test [3] and in test [4] were 0.21 nM, 1.4 nM and 0.15 nM, respectively.

`COC(=O)N[C@H](C(=O)N[C@@H](Cc1ccccc1)[C@@H](O)CN(Cc1ccc(-c2ccccn2)cc1)NC(=O)[C@@H](NC(=O)OC)C(C)(C)C)C(C)(C)C` [ATAZANAVIR]: the values for the inhibition constant (Ki) in test [2], in test [3] and in test [4] were 0.009 nM, 0.49 nM and 0.33 nM, respectively.

Take `O=C(N[C@@H](Cc1ccccc1)[C@@H](O)CN(Cc1ccc(-c2ccccn2)cc1)NC(=O)[C@@H]1CN(c2ccccc2)C(=O)O1)[C@@H]1CN(c2ccccc2)C(=O)O1`: the inhibition constant Ki on Protease was found to be 300 nM.

In the case of `Cc1cccc(C)c1OCC(=O)N[C@@H](Cc1ccccc1)[C@@H](O)C[C@H](Cc1ccccc1)NC(=O)[C@H]1CN(c2ccccc2)C(=O)O1`, the inhibition constant Ki at Protease was found to be 4730 nM.

Regarding `CC(=O)c1cccc(N2C[C@@H](C(=O)N[C@@H](Cc3ccccc3)[C@@H](O)CN(Cc3ccc(-c4ccccn4)cc3)NC(=O)[C@@H]3CN(c4cccc(C(C)=O)c4)C(=O)O3)OC2=O)c1`, affinity on Protease was put at a Ki of 1090 nM.

Turning to `CC(C)[C@@H](C(=O)N[C@@H](Cc1ccccc1)C[C@H](O)[C@H](Cc1ccccc1)NC(=O)[C@@H]1CN(c2ccccc2)C(=O)O1)N1CCCNC1=O`, in test [1], a half-maximal effect (EC50) was put at 1210 nM. In addition, the Ki in test [2] was 13.9 nM; in test [3], 185 nM; in test [4], 175 nM.

In turn, `CC(=O)c1ccc(N2C[C@@H](C(=O)N[C@@H](Cc3ccccc3)[C@@H](O)C[C@H](Cc3ccccc3)NC(=O)COc3c(C)cccc3C)OC2=O)cc1` had a Ki on Protease of 39.9 nM.

Values taken from ChEMBL document CHEMBL1148771, “Design and synthesis of HIV-1 protease inhibitors incorporating oxazolidinones as P2/P2' ligands in pseudosymmetric dipeptide isosteres” (J Med Chem, 2007).
